Published values pooled from the literature.
Lines come from different studies, so protocols differ.
Target: Serine/threonine-protein kinase N2 (PKN2, Homo sapiens, UniProt Q16513)

Cc1cc(O)c(-c2ccc([C@@H](C)CN(C)C)cc2)c2c1[nH]c(=O)c1sccc12
inhibition (enzyme activity; inhibitor; 0.1 µM): 13.8%

CCCCC(=O)Nc1ccc(-c2ccc3ncn(CCC)c(=O)c3c2)cn1
remaining binding (binding; competition with immobilised ligand; 0.5 µM): 87%

CC(C)S(=O)(=O)c1ccc2nccc(Nc3ccc4sc(C5CCCC5)nc4c3)c2c1
activity vs control (enzyme activity; inhibitor; 1 µM): 116%

CC#CC(=O)N1CCC[C@H]1c1nc(-c2ccc(C(=O)Nc3ccccn3)cc2)c2c(N)nccn12
inhibition (enzyme activity; inhibitor; 1 µM): 0%

Cc1ccc(NC(=O)c2ccnc(C(F)(F)F)c2)cc1-c1cc(OCCO)nc(N2CCOCC2)c1
remaining binding (binding; 1 µM): 89%

C1=C/COCc2cc(ccc2OCCN2CCCC2)Nc2nccc(n2)-c2cccc(c2)COC/1
remaining binding (binding; 0.1 µM): 100%

C=CC(=O)N1CCC([C@@H]2CCNc3c(C(N)=O)c(-c4ccc(Oc5ccccc5)cc4)nn32)CC1
inhibition (enzyme activity; inhibitor; 1 µM): 24%

CN1CCN(C(=O)c2ccc(NC(=O)Nc3ccc(N(C)c4ccnc(Nc5ccc(CS(C)(=O)=O)cc5)n4)cc3)cc2)CC1
remaining binding (binding; 1 µM): 100%
